Legend:
[1] = Ratio of permeability from apical to basal side of MDCK2 cells expressing MDR1 assessed as fraction of mass extracted by methanol wash at 5 uM in presence of LSN 335984 to permeability from apical to basal side of MDCK2 cells expressing MDR1 assessed as fraction of mass extracted by methanol wash at 5 uM in absence of LSN 335984; format: ADME, cell-based, Canis lupus familiaris; details: dog, mdck-ii
How it was run: (§1)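 MDCKII-MDR1 cells on Transwell polycarbonate filters (50,000 cells cm−2), used day 6. 5 μM compound added to donor chamber (AB or BA). Donor and receiver sampled after 1 h at 37 °C with nutation. Cell-associated fraction taken by methanol extraction of monolayer after AB flux. Quantified by LC-MS/MS. ±SD.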

[2] = Permeability from apical to basal side of MDCK2 cells expressing MDR1 assessed as fraction of mass extracted by methanol wash at 5 uM after 1 hr by LC-MS/MS analysis in presence of LSN 335984; format: ADME, cell-based, Canis lupus familiaris; details: dog, mdck-ii; how it was run: as §1
[3] = Permeability from apical to basal side of MDCK2 cells expressing MDR1 assessed as fraction of mass extracted by methanol wash at 5 uM after 1 hr by LC-MS/MS analysis; format: ADME, cell-based, Canis lupus familiaris; details: dog, mdck-ii; how it was run: as §1
[4] = Ratio of permeability from basal to apical side of MDCK2 cells expressing MDR1 in absence of LSN 335984 to permeability from basal to apical side of MDCK2 cells expressing MDR1 in presence of LSN 335984; format: ADME, cell-based, Canis lupus familiaris; details: dog, mdck-ii; how it was run: as §1
[5] = Permeability from basal to apical side of MDCK2 cells expressing MDR1 at 5 uM after 1 hr by LC-MS/MS analysis; format: ADME, cell-based, Canis lupus familiaris, MDCK-II; details: dog, MDCK-MDR1; read-out: permeability; how it was run: as §1
[6] = Permeability from apical to basal side of MDCK2 cells expressing MDR1 at 5 uM after 1 hr by LC-MS/MS analysis; format: ADME, cell-based, Canis lupus familiaris, MDCK-II; details: dog, MDCK-MDR1; read-out: permeability; how it was run: as §1
[7] = n-Octanol-water partition coefficient, log P of the compound at pH 7.4 by shake flask method; format: physicochemical
[8] = target: T1, ATP-dependent translocase ABCB1 (Homo sapiens, UniProt P08183); assay: Inhibition of MDR1 transfected in MDCK2 cells assessed as inhibition of [3H]vinblastine efflux incubated for 30 mins prior to [3H]vinblastine addition by scintillation counting; format: cell-based, MDCK-II
T1 sequence (P08183 whole entry): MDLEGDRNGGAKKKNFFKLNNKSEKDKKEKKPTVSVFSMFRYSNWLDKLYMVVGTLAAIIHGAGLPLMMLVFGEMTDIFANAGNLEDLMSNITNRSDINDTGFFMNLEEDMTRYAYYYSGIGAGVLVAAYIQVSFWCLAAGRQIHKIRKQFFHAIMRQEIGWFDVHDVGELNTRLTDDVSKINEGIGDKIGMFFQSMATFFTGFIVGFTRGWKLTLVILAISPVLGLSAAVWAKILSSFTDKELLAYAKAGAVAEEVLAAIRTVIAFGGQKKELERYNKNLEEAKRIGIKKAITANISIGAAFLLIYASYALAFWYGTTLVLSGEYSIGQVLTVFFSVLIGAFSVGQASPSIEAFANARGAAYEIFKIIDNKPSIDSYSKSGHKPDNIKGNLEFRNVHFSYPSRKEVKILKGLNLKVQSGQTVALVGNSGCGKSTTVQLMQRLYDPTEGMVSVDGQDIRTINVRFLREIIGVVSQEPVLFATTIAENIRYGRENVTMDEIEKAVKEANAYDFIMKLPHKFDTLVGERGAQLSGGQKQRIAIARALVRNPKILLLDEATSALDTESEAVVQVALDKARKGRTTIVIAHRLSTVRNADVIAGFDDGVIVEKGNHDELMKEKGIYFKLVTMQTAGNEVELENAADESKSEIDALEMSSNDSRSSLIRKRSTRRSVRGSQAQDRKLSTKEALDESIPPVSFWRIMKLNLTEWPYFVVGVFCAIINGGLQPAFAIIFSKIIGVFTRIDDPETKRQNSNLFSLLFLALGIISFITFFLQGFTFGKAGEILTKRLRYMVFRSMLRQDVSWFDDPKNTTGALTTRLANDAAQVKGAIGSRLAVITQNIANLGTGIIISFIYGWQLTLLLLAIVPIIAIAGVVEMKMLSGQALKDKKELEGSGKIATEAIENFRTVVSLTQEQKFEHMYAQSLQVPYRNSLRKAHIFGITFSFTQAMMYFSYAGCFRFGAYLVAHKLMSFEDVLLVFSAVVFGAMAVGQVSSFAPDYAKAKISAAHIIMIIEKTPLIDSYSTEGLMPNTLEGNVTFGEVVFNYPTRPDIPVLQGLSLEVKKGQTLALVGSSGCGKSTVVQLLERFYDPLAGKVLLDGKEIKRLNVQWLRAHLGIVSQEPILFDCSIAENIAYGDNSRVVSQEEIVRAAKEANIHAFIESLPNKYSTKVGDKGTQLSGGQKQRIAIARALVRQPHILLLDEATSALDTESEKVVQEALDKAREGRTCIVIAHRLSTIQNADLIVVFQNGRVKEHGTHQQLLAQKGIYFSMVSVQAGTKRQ
How it was run: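 Transwell MDCKII-MDR1 monolayers on day 6, rinsed 10 min in DPBSH at 37 °C. Conditioned with compound at 1 × 10−10 to 1 × 10−5 M in BSA/DPBSH. [3H]-vinblastine added to the basolateral side. Apical buffer replaced every 10 min, and apical [3H] counted by scintillation. IC50 calculated from the curve.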

P-gp (MDR1, ABCB1) [9] = target: T2, P-gp (MDR1, ABCB1) (Homo sapiens, UniProt P08183); assay: Inhibition of MDR1 transfected in MDCK2 cells assessed as increase in calcein AM uptake at 2.5*10^-5 M incubated for 30 mins prior to calcein AM influx measured after 20 mins by fluorimetric analysis relative to LSN 335984; format: cell-based, MDCK-II; details: dog, MDCK2 cells transfected with MDR1, probe calcein AM
T2 sequence (P08183 whole entry): as above
How it was run: (§2)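 MDCKII-MDR1 cells (passage 16-42) seeded 40,000 cells/well, used day 4. Washed with DPBS plus 10−2 M Hepes pH 7.4, then incubated 30 min at 37 °C with compound in this buffer with 4.3 mg mL−1 BSA. Compound solution then replaced with one also holding 0.5 μg mL−1 calcein AM, 20 min more.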

P-gp (MDR1, ABCB1) [10] = target: T2, P-gp (MDR1, ABCB1); assay: Inhibition of MDR1 transfected in MDCK2 cells assessed as increase in calcein AM uptake at 5*10^-6 M incubated for 30 mins prior to calcein AM influx measured after 20 mins by fluorimetric analysis relative to LSN 335984; format: cell-based, MDCK-II; details: dog, MDCK2 cells transfected with MDR1, probe calcein AM; how it was run: as §2
[11] = target: T1, ATP-dependent translocase ABCB1; assay: Inhibition of MDR1 transfected in MDCK2 cells assessed as increase in calcein AM uptake incubated for 30 mins prior to calcein AM influx measured after 20 mins by fluorimetric analysis; format: cell-based, MDCK-II
[12] = target: P-gp (ABCB1) ATPase activity (Homo sapiens, UniProt P08183); assay: Binding affinity to human His10-tagged P-gp expressed in BHK cells assessed as induction of ATPase activity measured as inorganic phosphate release by spectrophotometric analysis relative to control; format: cell-based; details: read-out: FC
Chain of P-gp (ABCB1) ATPase activity (P08183 whole entry): as above

[13] = target: T1, ATP-dependent translocase ABCB1; assay: Inhibition of human His10-tagged P-gp ATPase activity expressed in BHK cells assessed as verapamil-induced inorganic phosphate release incubated for 15 mins prior to verapamil addition by spectrophotometric analysis; format: cell-based
How it was run: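 P-gp-His10 stably expressed in BHK cells, Ni-chelate purified and mixed 1:1 with 10 mg/ml sheep brain phosphatidylethanolamine. Pre-incubated with compound 15 min at 20 °C. […] Released inorganic phosphate measured.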

Row | SMILES | Ratio [1] | permeability [2] | permeability [3] | Ratio [4] | Papp B→A at 1 h, 5 µM [5] | Papp A→B at 1 h, 5 µM [6] | logD [7] | IC50 [8] | inhibition at 20 min, 25 µM (P-gp (MDR1, ABCB1) [9]) | inhibition at 20 min, 5 µM (P-gp (MDR1, ABCB1) [10]) | IC50 [11] | fold induction [12] | IC50 [13]
1 | CCN(CC)C(=S)c1ccc(-c2c3ccc(=[N+](C)C)cc-3sc3cc4c(cc23)C(C)(C)CCN4C)s1.F[P-](F)(F)(F)(F)F | 1.2 | 64% | 52% | 69 | 6.9 ×10⁻⁶ cm/s | ≤ 0.1 ×10⁻⁶ cm/s | 2.7 | 8.7 µM | 64% | 0% | 8.8 µM | 4.3 | –
2 | CCN(CC)C(=O)c1ccc(-c2c3ccc(=[N+](C)C)cc-3sc3c4c5c(cc23)CCCN5CCC4)s1.F[P-](F)(F)(F)(F)F | 4.8 | 28% | 5.8% | 12 | 21 ×10⁻⁶ cm/s | ≤ 0.1 ×10⁻⁶ cm/s | 1.9 | – | 41% | 0% | 10 µM | 5.6 | –
3 | CN1CCC(C)(C)c2cc3c(-c4ccc(C(=S)N5CCCCC5)s4)c4ccc(=[N+](C)C)cc-4sc3cc21.F[P-](F)(F)(F)(F)F | 1.8 | 62% | 34% | 170 | 3.4 ×10⁻⁶ cm/s | ≤ 0.1 ×10⁻⁶ cm/s | 2.6 | 8.9 µM | 64% | 0% | 9.3 µM | < 2 | 1.7 µM
4 | CN(C)c1ccc2c(-c3ccc(C(=O)N4CCCCC4)s3)c3ccc(=[N+](C)C)cc-3sc2c1 | – | – | – | – | – | – | 1.5 | – | – | – | – | – | –
5 | CCN(CC)C(=S)c1ccc(-c2c3ccc(=[N+](C)C)cc-3sc3cc(N(C)C)ccc23)s1.F[P-](F)(F)(F)(F)F | 5.1 | 56% | 11% | 41 | 21 ×10⁻⁶ cm/s | ≤ 0.1 ×10⁻⁶ cm/s | 1.2 | – | 3% | 0% | 14 µM | 12.1 | –
6 | CCN(CC)C(=O)c1ccc(-c2c3ccc(=[N+](C)C)cc-3sc3cc(N(C)C)ccc23)s1 | – | – | – | – | – | – | 1.2 | – | – | – | – | – | –
7 | CCN(CC)C(=O)c1ccc(-c2c3ccc(=[N+](C)C)cc-3sc3cc4c(cc23)C(C)(C)CCN4C)s1.F[P-](F)(F)(F)(F)F | 3.3 | 33% | 10% | 14 | 37 ×10⁻⁶ cm/s | ≤ 0.1 ×10⁻⁶ cm/s | 1.4 | 8 µM | 64% | 0% | 7.1 µM | 4.7 | –
8 | CCN(CC)C(=S)c1ccc(-c2c3ccc(=[N+](C)C)cc-3sc3c4c5c(cc23)CCCN5CCC4)s1.F[P-](F)(F)(F)(F)F | 1.8 | 45% | 25% | 24 | 6.5 ×10⁻⁶ cm/s | ≤ 0.1 ×10⁻⁶ cm/s | 1.7 | – | 41% | 0% | 9.6 µM | 4.6 | –
9 | C[N+](C)=c1ccc2c(-c3ccc(C(=O)N4CCCCC4)s3)c3cc4c5c(c3sc-2c1)CCCN5CCC4.F[P-](F)(F)(F)(F)F | 6.1 | 42% | 6.9% | 27 | 22 ×10⁻⁶ cm/s | ≤ 0.1 ×10⁻⁶ cm/s | 1.4 | – | 41% | 0% | 56 µM | 4.1 | –
10 | C[N+](C)=c1ccc2c(-c3ccc(C(=S)N4CCCCC4)s3)c3cc4c5c(c3sc-2c1)CCCN5CCC4.F[P-](F)(F)(F)(F)F | – | 64% | 31% | – | 8.3 ×10⁻⁶ cm/s | ≤ 0.1 ×10⁻⁶ cm/s | – | – | 41% | 0% | – | – | –
11 | CN1CCC(C)(C)c2cc3c(-c4ccc(C(=O)N5CCCCC5)s4)c4ccc(=[N+](C)C)cc-4sc3cc21.F[P-](F)(F)(F)(F)F | 5.2 | 45% | 8.6% | 31 | 23 ×10⁻⁶ cm/s | ≤ 0.1 ×10⁻⁶ cm/s | 1.7 | 5.6 µM | 64% | 0% | 13 µM | < 2 | 1.1 µM
